Test results: ChEMBL document CHEMBL1138258, “Optimizing cell permeation of an antibiotic resistance inhibitor for improved efficacy” (J Med Chem, 2007)

What was measured:
[1] = system: Escherichia coli; assay: Antibacterial activity against Escherichia coli K12 JM109 overexpressing beta-lactamase; type: functional
Procedure, shortened: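 Broth microdilution in Mueller Hinton broth against E. coli K12 JM109 overexpressing AmpC from a heat-sensitive pOGO plasmid. Ampicillin MIC determined with and without boronic acids; final inoculum 5 × 10^5 CFU/mL; DMSO below 5%.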

[2] = Dissociation constant, pKa of the compound; type: physicochemical
Procedure, shortened: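 UV spectrophotometric determination on 10^-4 M aqueous solutions, by two methods. First, spectra were recorded at pH between 2 and 12 with ionic strength fixed at 0.01. Second, solutions at pH 2 (0.5 N HCl) were titrated with 0.5 N NaOH up to pH 12. pKa was derived with the Henderson-Hasselbalch equation and absorption-spectra extrapolation.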

pKa [2] | SMILES | MIC [1]
6.39 | OCCN(CCO)Cc1ccc2sc(B(O)O)cc2c1 | 
6.6 | O=CNCc1ccc2sc(B(O)O)cc2c1 | 
6.39 | OB(O)c1cc2cc(CNc3ccc(C(O)(C(F)(F)F)C(F)(F)F)cc3)ccc2s1 | 
6.39 | OB(O)c1cccc(NCc2ccc3sc(B(O)O)cc3c2)c1 | 
6.39 | O=C(O)c1cccc(NCc2ccc3sc(B(O)O)cc3c2)c1 | 
6.39 | OB(O)c1cc2cc(COCc3ccccc3)ccc2s1 | 
6.39 | OB(O)c1cc2cc(COc3ccc(Cl)c(Cl)c3)ccc2s1 | 
6.39 | OB(O)c1cc2cc(CNc3ccc(N4CCOCC4)cc3)ccc2s1 | 
6.39 | OCc1ccc2sc(B(O)O)cc2c1 | 
6.39 | OB(O)c1cc2cc(COc3ccccc3)ccc2s1 | 
6.39 | COc1ccc(NCc2ccc3sc(B(O)O)cc3c2)cc1OC | 
6.39 | OB(O)c1cc2cc(CBr)ccc2s1 | 
6.39 | OB(O)c1cc2cc(CN3CCNCC3)ccc2s1 | 
 | CC1(C)S[C@@H]2[C@H](NC(=O)[C@H](N)c3ccccc3)C(=O)N2[C@H]1C(=O)O [AMPICILLIN] | 512 µg/mL

SMILES | pKa [2] | MIC [1]
O=CN(C=O)Cc1ccc2sc(B(O)O)cc2c1 | 6.39 | 92 µM
O=[N+]([O-])c1cccc(NCc2ccc3sc(B(O)O)cc3c2)c1 | 6.39 | 78 µM
CC(=O)c1ccc(NCc2ccc3sc(B(O)O)cc3c2)cc1 | 6.39 | 314 µM
O=C(O)CNCc1ccc2sc(B(O)O)cc2c1 | 6.39 | 92 µM
Nn1cn[n+](Cc2ccc3sc(B(O)O)cc3c2)c1 | 6.39 | 117 µM
OB(O)c1cc2cc(CSc3ccccc3)ccc2s1 | 6.39 | 84 µM
Cc1ccc2sc(B(O)O)cc2c1 | 6.39 | 117 µM
OB(O)c1cc2ccccc2s1 | 6.39 | 359 µM
OB(O)c1cc2cc(Cn3ccnc3)ccc2s1 | 6.39 | 94 µM
OB(O)c1cc2cc(CNc3ccc(Cl)c(Cl)c3)ccc2s1 | 6.39 | 147 µM
